Experiments:
[1] = target: Adenosine receptors; A1 & A2b (Homo sapiens) (UniProt P30542+P29275); assay: Selectivity for human adenosine A2b receptor over adenosine A1 receptor; assay type: protein assay
[2] = target: Adenosine A2 receptor (Homo sapiens) (UniProt P29275+P29274); assay: Selectivity for human adenosine A2b receptor over adenosine A2a receptor; assay type: protein assay
Adenosine receptor A2a = Adenosine receptor A2a (Homo sapiens, UniProt P29274); assay: Displacement of [3H]ZM-241385 from human adenosine A2a receptor expressed in HEK cells; assay type: cell-based, HEK293
Chain of Adenosine receptor A2a (P29274 whole entry): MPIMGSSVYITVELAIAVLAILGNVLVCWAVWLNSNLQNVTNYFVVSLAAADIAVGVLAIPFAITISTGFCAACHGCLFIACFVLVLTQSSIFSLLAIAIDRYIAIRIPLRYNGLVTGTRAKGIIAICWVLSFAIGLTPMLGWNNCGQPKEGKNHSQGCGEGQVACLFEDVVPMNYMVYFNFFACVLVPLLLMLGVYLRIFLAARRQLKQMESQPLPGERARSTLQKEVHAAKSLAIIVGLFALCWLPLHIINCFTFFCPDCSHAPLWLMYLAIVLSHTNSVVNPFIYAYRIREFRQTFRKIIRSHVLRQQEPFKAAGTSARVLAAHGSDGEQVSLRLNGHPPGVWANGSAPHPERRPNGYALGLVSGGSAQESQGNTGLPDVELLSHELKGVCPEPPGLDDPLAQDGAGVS

Adenosine receptor A1 = target: T1, Adenosine receptor A1 (Homo sapiens, UniProt P30542); assay: Displacement of [3H]CPX from human adenosine A1 receptor expressed in CHO cells
T1 sequence (P30542 whole entry): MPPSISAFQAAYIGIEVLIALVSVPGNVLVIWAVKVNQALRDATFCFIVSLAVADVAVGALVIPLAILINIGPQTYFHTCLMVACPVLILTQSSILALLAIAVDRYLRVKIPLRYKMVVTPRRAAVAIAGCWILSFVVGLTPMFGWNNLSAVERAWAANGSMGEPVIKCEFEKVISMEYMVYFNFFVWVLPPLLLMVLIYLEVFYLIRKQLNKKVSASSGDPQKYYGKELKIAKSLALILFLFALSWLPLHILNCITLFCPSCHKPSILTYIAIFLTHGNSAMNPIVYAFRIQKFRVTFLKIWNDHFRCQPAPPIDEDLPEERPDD

Adenosine receptor A2b = target: T2, Adenosine receptor A2b (Homo sapiens, UniProt P29275); assay: Displacement of [3H]ZM241385 from human adenosine A2b receptor expressed in HEK cells; assay type: cell-based, HEK293
T2 sequence (P29275 whole entry): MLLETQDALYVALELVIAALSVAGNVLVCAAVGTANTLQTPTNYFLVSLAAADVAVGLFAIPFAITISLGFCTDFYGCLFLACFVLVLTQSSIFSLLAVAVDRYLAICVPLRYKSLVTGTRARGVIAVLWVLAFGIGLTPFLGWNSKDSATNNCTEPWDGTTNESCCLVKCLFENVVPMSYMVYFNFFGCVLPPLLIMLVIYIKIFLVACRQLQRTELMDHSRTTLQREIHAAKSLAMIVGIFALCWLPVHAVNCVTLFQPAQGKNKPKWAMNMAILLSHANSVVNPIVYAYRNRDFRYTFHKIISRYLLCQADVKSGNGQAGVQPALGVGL

Adenosine receptor A3 = target: T3, Adenosine receptor A3 (Homo sapiens, UniProt P0DMS8); assay: Displacement of [125I]AB-MECA from human adenosine A3 receptor expressed in CHO cells; assay type: cell-based
T3 sequence (P0DMS8 whole entry): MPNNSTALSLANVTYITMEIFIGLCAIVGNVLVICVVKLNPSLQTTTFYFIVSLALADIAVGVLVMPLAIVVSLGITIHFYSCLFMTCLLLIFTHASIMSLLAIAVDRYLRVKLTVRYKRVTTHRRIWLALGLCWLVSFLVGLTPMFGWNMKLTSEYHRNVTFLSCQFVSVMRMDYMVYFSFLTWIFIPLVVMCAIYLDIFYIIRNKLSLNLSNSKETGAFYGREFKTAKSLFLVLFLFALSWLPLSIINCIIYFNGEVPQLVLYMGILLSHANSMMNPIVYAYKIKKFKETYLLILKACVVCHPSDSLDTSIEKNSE
How it was run: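 Membranes from CHO cells stably expressing human A3 receptor, prepared like the A2B membranes. Incubated 90 min at 25 °C with gentle agitation, then filtered and washed 4× in ice-cold TM buffer. Nonspecific binding was defined with 1 µM IB-MECA.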

[3] = target: Adenosine receptors; A2b & A3 (Homo sapiens) (UniProt P29275+P0DMS8); assay: Selectivity for human adenosine A2b receptor over adenosine A3 receptor; assay type: protein assay

Ratio Ki [1]	Ratio Ki [2]	Ki (Adenosine receptor A2a)	Ki (Adenosine receptor A1)	Ki (Adenosine receptor A2b)	Ki (Adenosine receptor A3)	Ratio Ki [3]	SMILES
7	8	280 nM	170 nM	35 nM			CCCn1c(=O)c2nc(-c3cnn(Cc4ccc(F)c(F)c4)c3)[nH]c2n(CCC)c1=O
7	26	290 nM	76 nM	11 nM	170 nM	15	CCCn1c(=O)c2[nH]c(-c3cnn(Cc4ccccc4)c3)nc2n(CCC)c1=O
12	27	400 nM	170 nM	14 nM	150 nM	10	CCCn1c(=O)c2[nH]c(-c3cnn(Cc4cccc(C(F)(F)F)c4)c3)nc2n(CCC)c1=O
2	7	150 nM	41 nM	20 nM			CCCn1c(=O)c2nc(-c3cnn(Cc4ccc(C(F)(F)F)cc4)c3)[nH]c2n(CCC)c1=O
13	18	230 nM	170 nM	14 nM	56 nM	4	CCCn1c(=O)c2[nH]c(-c3cnn(Cc4cccc(F)c4)c3)nc2n(CCC)c1=O
17	7	200 nM	460 nM	27 nM			Cn1c(=O)c2[nH]c(-c3cnn(Cc4cccc(F)c4)c3)nc2n(C)c1=O
990	690	690 nM	990 nM	1 nM	1000 nM	1000	Cn1c(=O)c2nc(-c3cnn(Cc4cccc(C(F)(F)F)c4)c3)[nH]c2n(C)c1=O
2	4	79 nM	31 nM	18 nM			CCCn1c(=O)c2nc(-c3cnn(Cc4cccc(Cl)c4)c3)[nH]c2n(CCC)c1=O
0.5	4	88 nM	7 nM	18 nM			CCCn1c(=O)c2nc(-c3cnn(Cc4ccc(Cl)cc4)c3)[nH]c2n(CCC)c1=O
9	13	870 nM	530 nM	58 nM			CCCn1c(=O)c2nc(-c3cnn(Cc4cccc(Cl)c4F)c3)[nH]c2n(CCC)c1=O
1	2	70 nM	34 nM	34 nM			CCCn1c(=O)c2nc(-c3cnn(Cc4cccc(OC)c4)c3)[nH]c2n(CCC)c1=O
		230 nM	20 nM	9 nM	23 nM		CCCn1c(=O)c2[nH]c(-c3cn[nH]c3)nc2n(CCC)c1=O
0.7	2	220 nM	77 nM	100 nM			CCCn1c(=O)c2nc(-c3cnn(CCCc4ccccc4)c3)[nH]c2n(CCC)c1=O
2	1	3500 nM	> 6000 nM	2300 nM			Cn1c(=O)c2nc(-c3cnn(Cc4ccccc4)c3)[nH]c2n(C)c1=O
2	23					2	CCCn1c(=O)c2nc(-c3cn[nH]c3)[nH]c2n(CCC)c1=O
76	58	290 nM	380 nM	5 nM			CCn1c(=O)c2nc(-c3cnn(Cc4cccc(F)c4)c3)[nH]c2n(CC)c1=O
44	34	450 nM	570 nM	13 nM			CCn1c(=O)c2nc(-c3cnn(Cc4cccc(C(F)(F)F)c4)c3)[nH]c2n(CC)c1=O
54	63	1400 nM	1200 nM	22 nM	2800 nM	129	CCCn1c(=O)c2nc(-c3cnn(Cc4cc(C(F)(F)F)ccc4Cl)c3)[nH]c2n(CCC)c1=O
		> 1000 nM	> 1000 nM		> 1000 nM		CCCn1c(=O)c2[nH]c(-c3cc(NC(=O)Cc4ccc(OC)c(OC)c4)nn3C)nc2n(CCC)c1=O
